Reference: ChEMBL document CHEMBL3102806, “1,2,4-Triazole/oxime hybrids as new strategy for nitric oxide donors: Synthesis, anti-inflammatory, ulceroginicity and antiproliferative activities” (Eur J Med Chem, 2014)

How the values were obtained:
Format in all cases: functional
[1] = system: SF-295; experiment: Growth inhibition of human SF295 cells after 48 hrs by sulforhodamine B assay; conditions: SF-295, 48 h
Outline: (§1)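 NCI 60-cell-line panel (nine tumour subpanels), five-dose format: 10-fold dilutions from 10^-4 to 10^-8 M, 48 h continuous exposure, SRB protein stain. Percent growth at each level is derived from time-zero, untreated control and treated absorbances. GI50 is the concentration where [(Ti−Tz)/(C−Tz)]×100 = 50. Values outside the tested range are reported as above or below the limit.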

[2] = Growth inhibition of human OVCAR4 cells after 48 hrs by sulforhodamine B assay; conditions: OVCAR-4, 48 h; outline: as §1
[3] = system: SF-268; experiment: Growth inhibition of human SF268 cells after 48 hrs by sulforhodamine B assay; conditions: SF-268, 48 h; outline: as §1
[4] = system: SK-MEL-5; experiment: Growth inhibition of human SK-MEL-5 cells after 48 hrs by sulforhodamine B assay; conditions: SK-MEL-5, 48 h
Outline: (§2)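 NCI 60-cell-line panel, five-dose run at 10-fold dilutions from 10^-4 to 10^-8 M, 48 h continuous exposure. Viability by SRB protein stain. Percent growth is taken from time-zero, untreated-control and treated absorbances. GI50 is the concentration giving a 50% lower net protein increase than in control cells. TGI is taken at Ti = Tz, LC50 at a 50% loss of initial protein.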

[5] = Growth inhibition of human OVCAR5 cells after 48 hrs by sulforhodamine B assay; conditions: OVCAR-5, 48 h; outline: as §1
[6] = system: A549; experiment: Growth inhibition of human A549/ATCC cells after 48 hrs by sulforhodamine B assay; conditions: A549, 48 h
Outline: (§3)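 NCI full ~60 cell line panel. Five 10-fold concentrations from 10^-4 to 10^-8 M, 48 h continuous exposure, SRB protein read-out. Time-zero, control and treated absorbances give percentage growth. GI50 is the concentration where [(Ti−Tz)/(C−Tz)]×100 = 50; TGI is where Ti = Tz; LC50 is where [(Ti−Tz)/Tz]×100 = −50.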

[7] = system: CAKI-1; experiment: Growth inhibition of human CAKI-1 cells after 48 hrs by sulforhodamine B assay; conditions: CAKI-1, 48 h; outline: as §3
[8] = system: NCI-H322M; experiment: Growth inhibition of human NCI-H322M cells after 48 hrs by sulforhodamine B assay; outline: as §1
[9] = system: MOLT-4; experiment: Growth inhibition of human MOLT4 cells after 48 hrs by sulforhodamine B assay; conditions: MOLT-4, 48 h; outline: as §1
[10] = system: SR; experiment: Growth inhibition of human SR cells after 48 hrs by sulforhodamine B assay; outline: as §2
[11] = system: CCRF-CEM; experiment: Growth inhibition of human CCRF-CEM cells after 48 hrs by sulforhodamine B assay; outline: as §3
[12] = system: U-251; experiment: Growth inhibition of human U251 cells after 48 hrs by sulforhodamine B assay; conditions: U-251, 48 h; outline: as §2
[13] = system: KM12; experiment: Growth inhibition of human KM12 cells after 48 hrs by sulforhodamine B assay; conditions: KM12, 48 h; outline: as §1
[14] = Growth inhibition of human UO31 cells after 48 hrs by sulforhodamine B assay; conditions: UO-31, 48 h; outline: as §2
[15] = system: UACC-62; experiment: Growth inhibition of human UACC62 cells after 48 hrs by sulforhodamine B assay; conditions: UACC-62, 48 h; outline: as §2
[16] = system: 786-0; experiment: Growth inhibition of human 786-0 cells after 48 hrs by sulforhodamine B assay; conditions: 786-0, 48 h; outline: as §3
[17] = system: ACHN; experiment: Growth inhibition of human ACHN cells after 48 hrs by sulforhodamine B assay; outline: as §3
[18] = system: NCI-H226; experiment: Growth inhibition of human NCI-H226 cells after 48 hrs by sulforhodamine B assay; conditions: NCI-H226, 48 h; outline: as §1
[19] = system: SK-MEL-2; experiment: Growth inhibition of human SK-MEL-2 cells after 48 hrs by sulforhodamine B assay; conditions: SK-MEL-2, 48 h; outline: as §2
[20] = system: RPMI-8226; experiment: Growth inhibition of human RPMI8226 cells after 48 hrs by sulforhodamine B assay; conditions: RPMI-8226, 48 h; outline: as §1
[21] = system: HCT-116; experiment: Growth inhibition of human HCT116 cells after 48 hrs by sulforhodamine B assay; conditions: HCT-116, 48 h; outline: as §3
[22] = system: DU-145; experiment: Growth inhibition of human DU145 cells after 48 hrs by sulforhodamine B assay; conditions: DU-145, 48 h; outline: as §3
[23] = system: OVCAR-3; experiment: Growth inhibition of human OVCAR3 cells after 48 hrs by sulforhodamine B assay; conditions: OVCAR-3, 48 h; outline: as §1
[24] = Growth inhibition of human HOP92 cells after 48 hrs by sulforhodamine B assay; conditions: HOP-92, 48 h; outline: as §3
[25] = system: MDA-MB-435; experiment: Growth inhibition of human MDA-MB-435 cells after 48 hrs by sulforhodamine B assay; conditions: MDA-MB-435, 48 h; outline: as §1
[26] = system: HT-29; experiment: Growth inhibition of human HT-29 cells after 48 hrs by sulforhodamine B assay; conditions: HT-29, 48 h; outline: as §3
[27] = system: PC-3; experiment: Growth inhibition of human PC3 cells after 48 hrs by sulforhodamine B assay; conditions: PC-3, 48 h; outline: as §1
[28] = read-out: LC50 (the source's name)

COc1ccc(-c2nnc(SCC(=O)Nc3ccc(/C(C)=N/O)cc3)n2-c2ccccc2)cc1OC
8.08 µM: GI50 [17]
20.3 µM: TGI [3]
9.73 µM: GI50 [6]
> 100 µM: CC50 [1, 28] | GI50 [2] | TGI [2] | CC50 [2, 28] | CC50 [3, 28] | GI50 [4] | TGI [4] | CC50 [4, 28] | GI50 [5] | TGI [5] | CC50 [5, 28] | TGI [6] | CC50 [6, 28] | GI50 [7] | TGI [7] | CC50 [7, 28] | TGI [8] | CC50 [8, 28] | GI50 [9] | TGI [9] | CC50 [9, 28] | GI50 [10] | TGI [10] | CC50 [10, 28] | GI50 [11] | TGI [11] | CC50 [11, 28] | CC50 [12, 28] | GI50 [13] | TGI [13] | CC50 [13, 28] | GI50 [14] | TGI [14] | CC50 [14, 28] | GI50 [15] | TGI [15] | CC50 [15, 28] | TGI [16] | CC50 [16, 28] | TGI [17] | CC50 [17, 28] | TGI [18] | CC50 [18, 28] | CC50 [19, 28] | GI50 [20] | TGI [20] | CC50 [20, 28] | TGI [21] | CC50 [21, 28] | TGI [22] | CC50 [22, 28] | TGI [23] | CC50 [23, 28] | CC50 [24, 28] | GI50 [25] | TGI [25] | CC50 [25, 28] | GI50 [26] | TGI [26] | CC50 [26, 28] | GI50 [27] | TGI [27] | CC50 [27, 28]
3.07 µM: GI50 [3]
6.42 µM: TGI [24]
24.9 µM: GI50 [22]
7.28 µM: GI50 [18]
11.3 µM: GI50 [21]
19.6 µM: TGI [12]
2.12 µM: GI50 [24]
4.41 µM: GI50 [8]
5.04 µM: GI50 [19]
7.87 µM: GI50 [23]
37.7 µM: TGI [1]
3.39 µM: GI50 [1]
3.62 µM: GI50 [12]
14.9 µM: GI50 [16]
28.8 µM: TGI [19]
